# Reference: ChEMBL document CHEMBL4184316 (J Med Chem, 2018)
# Active and inactive are the calls of the source. No cut-off for these calls is given here.
# Tests used:
# HL-60 [1] = assay: Effect on PKM2 levels in human HL60 cells at 2.5 to 10 uM after 20 hrs by Western blot method; format: functional, cell-based
# HL-60 [2] = assay: Antiproliferative activity against human HL60 cells at 5 to 20 uM after 24 hrs in presence of shPKM2 by MTT assay; format: functional, cell-based
# In short: (§1)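 HL60 transduced with lentiviral shPKM2 or shControl (5 μg/mL Polybrene), selected 72 h in 1 μg/mL puromycin. Stable lines treated with compound or DMSO for 24 h, then viability assayed.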
# HL-60 [3] = assay: Antiproliferative activity against human HL60 cells at 5 to 20 uM after 24 hrs in presence of shControl by MTT assay; format: functional, cell-based; in short: as §1
# Pyruvate kinase PKM [4] = biological target: T1, Pyruvate kinase PKM (Homo sapiens, UniProt P14618); assay: Binding affinity to PKM2 in human HL60 cells at 20 uM after overnight incubation by silver staining-based streptavidin-agarose pull-down assay; format: cell-based
# In short: (§2)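 HL60 lysate incubated overnight at 4 °C with biotinylated probe, with or without excess free parent compound for competition. Pull-down on streptavidin-agarose, then SDS-PAGE with silver staining, or Western blot with anti-PKM2. Repeated at least three times.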
# Target sequence in this assay (P14618 2-531 limits assumed): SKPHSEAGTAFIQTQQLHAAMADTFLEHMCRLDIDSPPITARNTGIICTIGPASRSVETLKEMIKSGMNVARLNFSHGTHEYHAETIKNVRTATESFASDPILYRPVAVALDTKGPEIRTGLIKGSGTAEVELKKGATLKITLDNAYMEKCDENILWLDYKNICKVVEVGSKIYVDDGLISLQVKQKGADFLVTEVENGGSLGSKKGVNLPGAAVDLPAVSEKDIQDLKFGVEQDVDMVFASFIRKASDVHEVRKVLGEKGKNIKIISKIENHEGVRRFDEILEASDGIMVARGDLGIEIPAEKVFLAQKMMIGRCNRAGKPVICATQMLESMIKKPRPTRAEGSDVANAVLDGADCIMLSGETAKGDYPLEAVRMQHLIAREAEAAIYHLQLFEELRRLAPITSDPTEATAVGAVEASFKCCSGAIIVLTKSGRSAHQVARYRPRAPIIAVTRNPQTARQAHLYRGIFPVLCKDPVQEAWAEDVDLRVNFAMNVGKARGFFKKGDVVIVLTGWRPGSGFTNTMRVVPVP
# HL-60 [5] = assay: Antiproliferative activity against human HL60 cells after 48 hrs by MTT assay; format: functional, cell-based
# In short: (§3)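 Cells exposed to a range of concentrations for 48 h; proliferation by MTT. Mean ± SEM of six independent experiments. Resistant lines (HL-60/ADR, K562/ADR) held in ADR (printed as 1 μmol/mL) for 10–28 days, then 10 days drug-free before use. SW1990 and SH-SY5Y in DMEM + 10% FBS; leukemia lines in medium with 12% FBS. Vehicle 0.1% DMSO.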
# HL60/ADR = assay: Antiproliferative activity against human HL60/ADR cells after 48 hrs by MTT assay; format: functional, cell-based; in short: as §3
# K562 = assay: Antiproliferative activity against human K562 cells after 48 hrs by MTT assay; format: functional, cell-based; in short: as §3
# K562/Adr = assay: Antiproliferative activity against human K562/ADR cells after 48 hrs by MTT assay; format: functional, cell-based; in short: as §3
# [6] = (§4) Antiproliferative activity against human K562/G cells after 48 hrs by MTT assay; format: functional, cell-based; details: K562, 48 h; in short: as §3
# Homo sapiens = species on record: Homo sapiens; assay: as §4; format: functional, cell-based; in short: as §3
# SW1990 = assay: Antiproliferative activity against human SW1990 cells after 48 hrs by MTT assay; format: functional, cell-based; in short: as §3
# SH-SY5Y = assay: Antiproliferative activity against human SH-SY5Y cells after 48 hrs by MTT assay; format: functional, cell-based; in short: as §3
# [7] = Toxicity in zebrafish embryo xenografted with human HL60 cells assessed as mortality at 20 ug/ml relative to control; format: organism-based, Danio rerio; details: read-out: Activity
# In short: (§5)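 Zebrafish embryos at 2 dpf were injected in the yolk sac with about 300 HL60 cells prelabelled with CM-Dil. Nine injected groups were then exposed to drug at a range of dosages for 3 days, with saline as the negative control. Survival and mortality were scored against the control group, and treated versus control animals were compared by Kaplan–Meier analysis.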
# [8] = Toxicity in zebrafish embryo xenografted with human HL60 cells assessed as survival rate at <= 10 ug/ml treated for 3 days relative to control; format: organism-based, Danio rerio; in short: as §5
# HL-60 [9] = assay: Antitumor activity against human HL60 cells xenografted in zebrafish embryo assessed as decrease in cell dissemination measured after 3 days of incubation by CM-Dil staining-based microscopic method; format: functional
# In short: (§6)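 HL60 cells labelled with CM-Dil; about 300 cells injected into yolk sac of embryos at 2 dpf. Embryos kept in compound (1, 3, 10 μg/mL), cytarabine 200 μg/mL or saline for 3 days. Embryos showing dissemination counted by microscopy, 15 larvae per group. Average ± SD of three independent assays; unpaired Student's t test.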
# HL-60 [10] = assay: Antitumor activity against human HL60 cells xenografted in zebrafish embryo assessed as inhibition of cell proliferation at 10 ug/ml measured after 3 days of incubation by CM-Dil staining-based microscopic method relative to control; format: functional; in short: as §6
# HL-60 [11] = assay: Antitumor activity against human HL60 cells xenografted in zebrafish embryo assessed as inhibition of cell migration at 10 ug/ml measured after 3 days of incubation by CM-Dil staining-based microscopic method relative to control; format: functional; in short: as §6
# Pyruvate kinase PKM [12] = biological target: T1, Pyruvate kinase PKM; assay: Binding affinity to PKM2 in human HL60 cells at 20 uM after overnight incubation in presence of 200 to 400 uM MCL by silver staining-based streptavidin-agarose pull-down assay; format: cell-based; in short: as §2
# Target sequence in this assay (P14618 2-531 limits assumed): as above
# Pyruvate kinase PKM [13] = biological target: T1, Pyruvate kinase PKM; assay: Binding affinity to PKM2 in human HL60 cells at 20 uM after overnight incubation by Western blot method; format: cell-based; in short: as §2
# Target sequence in this assay (P14618 2-531 limits assumed): as above
# Pyruvate kinase PKM [14] = biological target: T1, Pyruvate kinase PKM; assay: Binding affinity to recombinant human PKM2 expressed in Escherichia coli BL21 after overnight incubation by Western blot method
# In short: (§7)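 Recombinant PKM1 or PKM2 incubated overnight at 4 °C with biotinylated probe. Biotin adduct detected by Western blot with streptavidin-HRP; loading checked by anti-PKM1/PKM2 blot. Repeated at least three times.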
# Target sequence in this assay (P14618 2-531 limits assumed): as above
# Pyruvate kinase PKM [15] = biological target: T1, Pyruvate kinase PKM; assay: Binding affinity to recombinant human PKM1 expressed in Escherichia coli BL21 after overnight incubation by Western blot method; in short: as §7
# Target sequence in this assay (P14618 2-531 limits assumed): as above
# Pyruvate kinase PKM [16] = biological target: T1, Pyruvate kinase PKM; assay: Binding affinity to recombinant human PKM2 at C424 residue expressed in Escherichia coli BL21 after 60 mins by Western blot method
# Target sequence in this assay (P14618 2-531 limits assumed): as above
# [17] = tested on: Pyruvate kinase PKM (Homo sapiens), P14618 [C424S]; assay: Binding affinity to recombinant human PKM2 C424S mutant expressed in Escherichia coli BL21 after 60 mins by Western blot method
# Pyruvate kinase PKM [18] = biological target: T1, Pyruvate kinase PKM; assay: Irreversible binding affinity to recombinant human PKM2 expressed in Escherichia coli BL21 at 20 uM incubated for 2 to 150 mins
# In short: (§8)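 PKM2 (0.25 μM) incubated with biotinylated probe (20 μM, and other concentrations) for varying times. Time-dependent binding curves fitted for observed rate constants (Kobs) at each concentration. Kobs plotted against concentration to derive kact and Ki under an irreversible-binding model.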
# Pyruvate kinase PKM [19] = biological target: T1, Pyruvate kinase PKM; assay: Irreversible binding affinity to recombinant human PKM2 expressed in Escherichia coli BL21; in short: as §8
# Pyruvate kinase PKM [20] = biological target: T1, Pyruvate kinase PKM; assay: Irreversible binding affinity to recombinant human PKM2 expressed in Escherichia coli BL21 assessed as ratio of Kact to Ki; in short: as §8
# HL-60 [21] = assay: Antitumor activity against human HL60 cells xenografted in zebrafish embryo assessed as inhibition of cell proliferation at 200 ug/ml measured after 3 days of incubation by CM-Dil staining-based microscopic method relative to control; format: functional; in short: as §6
# HL-60 [22] = assay: Antitumor activity against human HL60 cells xenografted in zebrafish embryo assessed as inhibition of cell migration at 200 ug/ml measured after 3 days of incubation by CM-Dil staining-based microscopic method relative to control; format: functional; in short: as §6
# Pyruvate kinase PKM (Homo sapiens), P14618 [C424S], sequence (P14618 whole entry C424S): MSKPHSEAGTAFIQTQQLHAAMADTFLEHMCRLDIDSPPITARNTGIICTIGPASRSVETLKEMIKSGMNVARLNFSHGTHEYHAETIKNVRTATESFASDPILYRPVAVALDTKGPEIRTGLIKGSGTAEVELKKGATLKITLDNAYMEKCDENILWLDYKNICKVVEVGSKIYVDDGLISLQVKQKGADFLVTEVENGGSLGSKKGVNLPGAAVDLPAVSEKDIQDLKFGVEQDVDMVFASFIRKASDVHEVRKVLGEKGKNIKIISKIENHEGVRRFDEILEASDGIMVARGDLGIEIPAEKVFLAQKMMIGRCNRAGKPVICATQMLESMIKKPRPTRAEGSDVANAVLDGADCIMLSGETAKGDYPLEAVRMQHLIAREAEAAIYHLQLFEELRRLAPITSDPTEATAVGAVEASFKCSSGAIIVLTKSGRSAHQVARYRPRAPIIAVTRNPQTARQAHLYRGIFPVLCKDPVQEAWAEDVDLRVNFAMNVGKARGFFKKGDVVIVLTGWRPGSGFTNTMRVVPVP
structure (smiles),measurement,setting,value
C=C1C(=O)O[C@H]2[C@H]1CCC(C)=C1CC[C@@](C)(O)[C@@H]12,Activity,HL-60 [1],inactive
same,Activity,HL-60 [2],inactive
same,Activity,HL-60 [3],Active
CC1=C2CC[C@@](C)(OC(=O)CCCc3cn(CCOCCOCCOCCNC(=O)CCCC[C@H]4SC[C@H]5NC(=O)N[C@H]54)nn3)[C@@H]2[C@H]2OC(=O)[C@@H](C)[C@@H]2CC1,Activity,Pyruvate kinase PKM [4],inactive
CC1=C2CC[C@@](C)(O)[C@@H]2[C@H]2OC(=O)[C@@H](CN(C)C)[C@@H]2CC1.O=C(O)/C=C/C(=O)O,Activity,HL-60 [5],Dose-dependent effect
same,IC50,"HL-60 [5]; HL-60, 48 h",3.9 to 16.2 µM
same,IC90,"HL-60 [5]; HL-60, 48 h",16.4 to 54.1 µM
same,Activity,HL60/ADR,Dose-dependent effect
same,IC50,HL60/ADR,3.9 to 16.2 µM
same,IC90,HL60/ADR,16.4 to 54.1 µM
same,Activity,K562,Dose-dependent effect
same,IC50,"K562; K562, 48 h",3.9 to 16.2 µM
same,IC90,"K562; K562, 48 h",16.4 to 54.1 µM
same,Activity,K562/Adr,Dose-dependent effect
same,IC50,K562/Adr,3.9 to 16.2 µM
same,IC90,K562/Adr,16.4 to 54.1 µM
same,IC50,[6],3.9 to 16.2 µM
same,IC90,[6],16.4 to 54.1 µM
same,Activity,Homo sapiens,Dose-dependent effect
same,Activity,SW1990,Dose-dependent effect
same,IC50,"SW1990; SW1990, 48 h",3.9 to 16.2 µM
same,IC90,"SW1990; SW1990, 48 h",16.4 to 54.1 µM
same,Activity,SH-SY5Y,Dose-dependent effect
same,IC50,SH-SY5Y,3.9 to 16.2 µM
same,IC90,SH-SY5Y,16.4 to 54.1 µM
same,mortality at 20 ug/ml,[7],80%
same,survival at 72 h,[8],100%
same,Activity,HL-60 [9],Dose-dependent effect
same,inhibition (INH),HL-60 [10],56.44%
same,inhibition (INH),HL-60 [11],58.1%
C=C1C(=O)O[C@H]2[C@H]1CCC(C)=C1CC[C@@](C)(OC(=O)CCCc3cn(CCOCCOCCOCCNC(=O)CCCC[C@H]4SC[C@H]5NC(=O)N[C@H]54)nn3)[C@@H]12,Activity,Pyruvate kinase PKM [4],Active
same,Activity,Pyruvate kinase PKM [12],inactive
same,Activity,Pyruvate kinase PKM [13],Active
same,Activity,Pyruvate kinase PKM [14],Active
same,Activity,Pyruvate kinase PKM [15],inactive
same,Activity,Pyruvate kinase PKM [16],Active
same,Activity,[17],inactive
same,K,Pyruvate kinase PKM [18],0.033 min⁻¹
same,Activity,Pyruvate kinase PKM [18]; TDE = time-dependent effect,Tde
same,Kact,Pyruvate kinase PKM [19],0.031 min⁻¹
same,Ki,Pyruvate kinase PKM [19],0.05 µM
same,Ratio,Pyruvate kinase PKM [20],1.03 ×10⁴ /M/s
Nc1ccn([C@@H]2O[C@H](CO)[C@@H](O)[C@@H]2O)c(=O)n1 [CYTARABINE],inhibition (INH),HL-60 [21],43.28%
same,inhibition (INH),HL-60 [22],44.04%
